# Paper PMC5959779 (ACS chemical biology, 2018)
# Read-outs that look alike come from different tables or passages of the source. Peptide text beside a SMILES is read from it. * marks the point of attachment. Cbz = O=C(OCc1ccccc1)*; CH2F = FC*
# Key:
# caspase-8 wild-type = assay: differential scanning fluorimetry thermal stability; type: binding; conditions: DSF; for TM Values, Wild Type: zinc salts at 50 μM
# caspase-8 C360A = assay: as above; type: binding; conditions: DSF; for TM Values, C360A: zinc salts at 50 μM; for effect on Tm of caspase-8 C360A: incubation with other metals
# caspase-3 [1] = target: T1, caspase-3 (Homo sapiens, UniProt P42574); assay: caspase-3 cleavage of fluorogenic tetrapeptide substrate DEVD-AMC; type: biochemical
# T1 sequence (P42574 29-175 limits assumed): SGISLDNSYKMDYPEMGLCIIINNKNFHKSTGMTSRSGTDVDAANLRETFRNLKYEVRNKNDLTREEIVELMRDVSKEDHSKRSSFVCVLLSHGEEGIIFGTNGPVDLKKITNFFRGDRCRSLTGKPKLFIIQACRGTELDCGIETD
# T1 sequence (P42574 176-277 limits assumed): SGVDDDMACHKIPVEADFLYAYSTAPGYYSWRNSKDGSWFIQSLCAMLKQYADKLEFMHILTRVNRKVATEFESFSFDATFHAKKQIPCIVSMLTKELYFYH
# caspase-7 [2] = target: T2, caspase-7 (Homo sapiens, UniProt P55210); assay: caspase-7 cleavage of fluorogenic tetrapeptide substrate DEVD-AMC; type: biochemical
# T2 sequence (P55210 24-198 limits assumed): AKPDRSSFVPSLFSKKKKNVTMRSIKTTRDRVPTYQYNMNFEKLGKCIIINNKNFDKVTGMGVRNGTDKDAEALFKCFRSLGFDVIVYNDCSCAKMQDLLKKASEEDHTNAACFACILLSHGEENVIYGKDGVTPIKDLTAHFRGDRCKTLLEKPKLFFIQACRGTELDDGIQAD
# T2 sequence (P55210 207-303 limits assumed): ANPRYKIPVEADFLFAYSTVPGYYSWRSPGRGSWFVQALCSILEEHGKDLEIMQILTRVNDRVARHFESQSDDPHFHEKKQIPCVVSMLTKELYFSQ
# caspase-8 [3] = target: T3, caspase-8 (Homo sapiens, UniProt Q14790); assay: caspase-8 cleavage of fluorogenic tetrapeptide substrate LEHD-AMC; type: biochemical
# T3 sequence (Q14790 217-374 limits assumed): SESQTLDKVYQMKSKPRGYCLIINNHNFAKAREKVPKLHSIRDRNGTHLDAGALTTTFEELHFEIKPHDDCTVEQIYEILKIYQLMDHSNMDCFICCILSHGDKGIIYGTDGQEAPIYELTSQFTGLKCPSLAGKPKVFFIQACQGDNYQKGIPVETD
# T3 sequence (Q14790 385-479 limits assumed): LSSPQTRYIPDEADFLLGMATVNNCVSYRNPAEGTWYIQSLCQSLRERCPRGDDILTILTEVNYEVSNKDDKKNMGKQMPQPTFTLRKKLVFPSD
# caspase-3 [4] = target: T1, caspase-3; assay: caspase-3 cleavage of protein substrates PAK2 and PARP, metal panel; type: biochemical
# caspase-7 [5] = target: T2, caspase-7; assay: caspase-7 cleavage of protein substrate PAK2, metal panel; type: biochemical
# caspase-8 [6] = target: T3, caspase-8; assay: caspase-8 cleavage of procaspase-7; type: biochemical; conditions: metal panel
# [7] = read-out: KD for zinc; cited from earlier work
# caspase-6 [8] = target: T4, caspase-6 (Homo sapiens, UniProt P55212); assay: caspase-6 cleavage of preferred fluorogenic tetrapeptide substrate; type: biochemical
# T4 sequence (P55212 24-179 limits assumed): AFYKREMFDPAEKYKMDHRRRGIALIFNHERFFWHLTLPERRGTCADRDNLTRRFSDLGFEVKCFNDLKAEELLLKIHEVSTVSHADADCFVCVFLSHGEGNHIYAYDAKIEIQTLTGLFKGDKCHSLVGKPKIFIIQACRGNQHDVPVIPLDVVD
# T4 sequence (P55212 194-293 limits assumed): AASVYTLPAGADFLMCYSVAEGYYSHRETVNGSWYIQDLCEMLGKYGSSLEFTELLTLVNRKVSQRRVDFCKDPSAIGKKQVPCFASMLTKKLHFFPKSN
# caspase-3 [9] = target: T1, caspase-3; assay: zincon colorimetric zinc-binding stoichiometry; conditions: zincon absorbance at 620 nm
# How it was run: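 Caspase-3 and -7 were tested alone or with the active site occupied by zVAD; caspase-8 wild type and C360A were also tested. Mean ± SEM from three experiments on three separate days.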
# caspase-3 [10] = target: T1, caspase-3; assay: Fluozin-3 competition zinc affinity; type: binding; conditions: competition with Fluozin-3
# How it was run: (§1)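 Caspase titrated into reactions holding a constant amount of zinc and the fluorescent zinc indicator Fluozin-3. Each reaction was left to reach equilibrium, then Fluozin-3 fluorescence was read, with signal falling as caspase competed for zinc. Mean ± SEM from three experiments on three separate days.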
# caspase-6 [11] = target: T4, caspase-6; assay: Fluozin-3 competition zinc affinity; type: binding; conditions: competition with Fluozin-3
# How it was run: as §1
# caspase-8 [12] = target: T3, caspase-8; assay: Fluozin-3 competition zinc affinity; type: binding; conditions: competition with Fluozin-3
# How it was run: as §1
# caspase-8 [13] = target: T3, caspase-8; assay: size exclusion chromatography of caspase-8 oligomeric state; conditions: SEC after incubation
# How it was run: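 Oligomeric state of caspase-8 was resolved by size-exclusion chromatography into dimer and monomer peaks. Protein was run alone, after incubation with zVAD-FMK, or after inhibitor incubation followed by increasing zinc. Peak fractions were quantified as mean ± SEM from three experiments on three separate days.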
# caspase-3 [14] = target: T1, caspase-3; conditions: cited from earlier work
# caspase-6 [15] = target: T4, caspase-6; conditions: read-out: IC50 (unbuffered); cited from earlier work
# [16] = test system: caspase-7 variant H131A/C171A; assay: activity of caspase-7 variant in absence and presence of ZnCl2; type: biochemical; conditions: presence vs absence of ZnCl2
# [17] = metal panel, peptide substrate DEVD-AMC
# [18] = panel of biologically relevant metals
# [19] = read-out: IC50 Values Unbuffered, total zinc, no zinc buffer, 10 nM caspase
# [20] = zinc buffered (NTA), mixed model of inhibition, global fit
smiles,measurement,setting,value
"CC[C@H](C)[C@H](NC(C)=O)C(=O)N[C@@H](CCC(=O)O)C(=O)N[C@H](C(=O)N[C@H](C=O)CC(=O)O)[C@@H](C)O [Ac-IETD-CHO, acetyl-Ile-Glu-Thr-Asp-aldehyde, reference compound] (Ac-IETD-aldehyde)",Tm increase,caspase-8 wild-type,27 °C
same,"TM Values, Wild Type",caspase-8 wild-type,75.5 ± 0.3 °C
same,"TM Values, C360A",caspase-8 C360A,46.4 ± 0.2 °C
"[Cd] [Cadmium, cadmium]",activity remained,caspase-3 [1]; [17],39%
same,activity remained,caspase-7 [2]; [17],84%
same,activity remained,"caspase-8 [3]; metal panel, peptide substrate LEHD-AMC",12%
same,effect on cleavage of protein substrate PARP,caspase-3 [4],inhibitory effect
same,effect on cleavage of protein substrate PAK2,caspase-7 [5],had an inhibitory effect
same,effect on cleavage of procaspase-7 (C186A),caspase-8 [6],minor impact
"[Cu] [Copper, copper]",effect on cleavage of protein substrate PAK2,caspase-3 [4],did not observe
same,effect on cleavage of procaspase-7 (C186A),caspase-8 [6],minor impact
same,effect on Tm of caspase-8 C360A,caspase-8 C360A,failed to significantly alter
COc1ccc(N(CC(=O)O)CC(=O)O)c(OCCOc2cc(-c3c4cc(F)c(=O)cc-4oc4cc(O)c(F)cc34)ccc2NCC(=O)O)c1 [Fluozin-3],Kd,[7],15 nM
"[Zn+2] [Zinc, zinc]",effect on peptide substrate cleavage,caspase-3 [1]; [18],inhibited
same,IC50,caspase-3 [1]; [19],104 ± 26 nM
same,Ki,caspase-3 [1]; [20],6.9 nM
same,IC50,caspase-6 [8]; [19],4530 ± 1100 nM
same,Ki,"caspase-6 [8]; zinc buffered (NTA), assumed noncompetitive",2.6 nM
same,effect on peptide substrate cleavage,caspase-7 [2]; [18],inhibited
same,IC50,caspase-7 [2]; [19],1580 ± 750 nM
same,Ki,"caspase-7 [2]; zinc buffered (citrate), mixed model of inhibition, global fit",76.1 nM
same,effect on peptide substrate cleavage,caspase-8 [3]; [18],inhibited
same,IC50,caspase-8 [3]; [19],367 ± 38 nM
same,Ki,caspase-8 [3]; [20],4.3 nM
same,effect on cleavage of protein substrate PARP,caspase-3 [4],inhibitory effect
same,effect on cleavage of procaspase-7 (C186A),caspase-8 [6],significant impact
same,zincs bound per caspase monomer (stoichiometry),caspase-3 [9],three
same,zinc affinity (KD via Cheng-Prusoff),caspase-3 [10],low nanomolar affinity
same,zinc affinity (KD via Cheng-Prusoff),caspase-6 [11],low nanomolar affinity
same,zinc affinity (KD via Cheng-Prusoff),caspase-8 [12],low nanomolar affinity
same,caspase-8 eluting as dimer,caspase-8 [13],10%
same,caspase-8 eluting as monomer,caspase-8 [13],90%
same,destabilization of caspase-8 C360A (Tm decrease),caspase-8 C360A,5 °C
same,zinc concentration at which caspase-3 is inhibited,caspase-3 [14],≥ 1.7 nM
same,IC50,caspase-6 [15],4500 nM
O=C(O)c1ccccc1NN=C(N=Nc1cc(S(=O)(=O)O)ccc1O)c1ccccc1 [Zincon],Kd,[7],12000 nM
[Cl-].[Cl-].[Zn+2] [ZnCl2],effect on cleavage of protein substrate PAK2,caspase-3 [4],completely inhibited
same,effect on cleavage of protein substrate PAK2,caspase-7 [5],inhibited
same,destabilization of caspase-8 (Tm decrease),caspase-8 wild-type,approximately 3 °C
same,"TM Values, Wild Type",caspase-8 wild-type,44.5 ± 0.4 °C
same,destabilization of caspase-8 C360A (Tm decrease),caspase-8 C360A,5 °C
same,"TM Values, C360A",caspase-8 C360A,41.5 ± 0.9 °C
same,inhibition of variant activity,[16],inhibited by zinc in a similar fashion to wild-type
O=S(=O)([O-])[O-].[Zn+2] [ZnSO4],effect on cleavage of protein substrate PAK2,caspase-3 [4],completely inhibited
same,effect on cleavage of protein substrate PAK2,caspase-7 [5],inhibited
same,destabilization of caspase-8 (Tm decrease),caspase-8 wild-type,approximately 3 °C
same,"TM Values, Wild Type",caspase-8 wild-type,44.8 ± 0.3 °C
same,destabilization of caspase-8 C360A (Tm decrease),caspase-8 C360A,5 °C
same,"TM Values, C360A",caspase-8 C360A,41.6 ± 0.6 °C
[Ca+2] [calcium],effect on Tm of caspase-8 C360A,caspase-8 C360A,failed to significantly alter
[Co] [cobalt],effect on cleavage of protein substrate PAK2,caspase-3 [4],did not observe
[Fe] [iron],effect on Tm of caspase-8 C360A,caspase-8 C360A,failed to significantly alter
"CC(NC(=O)C(NC(=O)OCc1ccccc1)C(C)C)C(=O)NC(CC(=O)O)C(=O)CF (stereo not drawn) [zVAD-FMK, carbobenzoxy-Val-Ala-Asp-fluoromethylketone, reference compound] (Cbz-Val-Ala-Asp-CH2F; configuration not given here)",inhibition of caspase activity,caspase-3 [1]; two-hour incubation,completely inhibited
same,inhibition of caspase activity,caspase-7 [2]; two-hour incubation,completely inhibited
same,caspase-8 eluting as dimer,caspase-8 [13],63%
same,caspase-8 eluting as monomer,caspase-8 [13],37%
